From ChEMBL document CHEMBL1121866, “Synthesis of 5'-thymidinyl bis(1-aziridinyl)phosphinates as antineoplastic agents” (1981)

Legend:
Type in all cases: functional
Mus musculus [1] = assay: Compound was evaluated for antitumor activity against L1210 leukemia in mice by NCI screener test at a dose of 200 mg/kg
Outline: (§1)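 Tested in mice bearing L1210 or P-388 leukemia in the National Cancer Institute screening program under NCI standard assay protocols. Read-out is survival as % T/C, treated versus control, at each dose level.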

Mus musculus [2] = assay: Compound was evaluated for antitumor activity against L1210 leukemia in mice by NCI screener test at a dose of 100 mg/kg; outline: as §1
Mus musculus [3] = assay: Compound was evaluated for antitumor activity against L1210 leukemia in mice by NCI screener test at a dose of 50 mg/kg; outline: as §1
Mus musculus [4] = assay: Compound was evaluated for antitumor activity against L1210 leukemia in mice by W screener test at a dose of 250 mg/kg
Mus musculus [5] = assay: Compound was evaluated for antitumor activity against L1210 leukemia in mice by W screener test at a dose of 500 mg/kg
Outline: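 L1210 leukemia in mice, run at Virginia Commonwealth University by G. L. Wampler at higher dose levels, following NCI standard assay guidelines. Activity is reported as survival % T/C.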

Mus musculus [6] = assay: Compound was evaluated for antitumor activity against P-388 leukemia in mice by NCI screener test at a dose of 100 mg/kg; outline: as §1
Mus musculus [7] = assay: Compound was evaluated for antitumor activity against P-388 leukemia in mice by NCI screener test at a dose of 200 mg/kg; outline: as §1
Mus musculus [8] = assay: Compound was evaluated for antitumor activity against P-388 leukemia in mice by NCI screener test at a dose of 25 mg/kg; outline: as §1
Mus musculus [9] = assay: Compound was evaluated for antitumor activity against P-388 leukemia in mice by NCI screener test at a dose of 50 mg/kg; outline: as §1

| SMILES | T/C (Mus musculus [1]) | T/C (Mus musculus [2]) | T/C (Mus musculus [3]) | T/C (Mus musculus [4]) | T/C (Mus musculus [5]) | T/C (Mus musculus [6]) | T/C (Mus musculus [7]) | T/C (Mus musculus [8]) | T/C (Mus musculus [9]) |
| --- | --- | --- | --- | --- | --- | --- | --- | --- | --- |
| Cc1cn([C@H]2C[C@H](O)[C@@H](CO[P+]([O-])(N3CC3(C)C)N3CC3(C)C)O2)c(=O)[nH]c1=O (stereo partly drawn) | 124% | 105% | 94% | – | – | – | – | – | – |
| Cc1cn([C@H]2C[C@H](O)[C@@H](CO[P+]([O-])(N3CC3)N3CC3)O2)c(=O)[nH]c1=O | 94% | 100% | 107% | – | – | – | – | – | – |
| CC(=O)O[C@H]1C[C@H](n2cc(C)c(=O)[nH]c2=O)O[C@@H]1CO[P+]([O-])(N1CC1)N1CC1 | 112% | – | 107% | 111% | 111% | 124% | 142% | 104% | 112% |
| CC(=O)O[C@H]1C[C@H](n2cc(C)c(=O)[nH]c2=O)O[C@@H]1CO[P+]([O-])(N1CC1(C)C)N1CC1(C)C (stereo partly drawn) | 123% | 112% | 110% | 125% | 137% | 141% | 154% | 110% | 138% |
